Data reported in paper PMC2755653 (Journal of pharmaceutical sciences, 2009).

Experiments:
MDCKII-WT cells = experiment: Cellular accumulation of radiolabeled drug in MDCKII-WT cell monolayers; assay type: cell-based, canine; settings: for increase in cellular accumulation compared to control: 0.03% w/w Pluronic P85 (CMC)
P-gp = P-gp (Homo sapiens, UniProt P08183); experiment: Cellular accumulation of radiolabeled drug in MDCKII-MDR1 cell monolayers; assay type: cell-based; settings: for change in cellular accumulation at Pluronic P85 concentrations above the CMC / change in cellular accumulation with Pluronic P85 up to the CMC / cellular accumulation at 0.5% w/w P85 versus control without P85 / increase in cellular accumulation compared to control: MDR1 cells; for (WT/MDR1) accumulation ratio: nelfinavir
Sequence of P-gp (P08183 whole entry): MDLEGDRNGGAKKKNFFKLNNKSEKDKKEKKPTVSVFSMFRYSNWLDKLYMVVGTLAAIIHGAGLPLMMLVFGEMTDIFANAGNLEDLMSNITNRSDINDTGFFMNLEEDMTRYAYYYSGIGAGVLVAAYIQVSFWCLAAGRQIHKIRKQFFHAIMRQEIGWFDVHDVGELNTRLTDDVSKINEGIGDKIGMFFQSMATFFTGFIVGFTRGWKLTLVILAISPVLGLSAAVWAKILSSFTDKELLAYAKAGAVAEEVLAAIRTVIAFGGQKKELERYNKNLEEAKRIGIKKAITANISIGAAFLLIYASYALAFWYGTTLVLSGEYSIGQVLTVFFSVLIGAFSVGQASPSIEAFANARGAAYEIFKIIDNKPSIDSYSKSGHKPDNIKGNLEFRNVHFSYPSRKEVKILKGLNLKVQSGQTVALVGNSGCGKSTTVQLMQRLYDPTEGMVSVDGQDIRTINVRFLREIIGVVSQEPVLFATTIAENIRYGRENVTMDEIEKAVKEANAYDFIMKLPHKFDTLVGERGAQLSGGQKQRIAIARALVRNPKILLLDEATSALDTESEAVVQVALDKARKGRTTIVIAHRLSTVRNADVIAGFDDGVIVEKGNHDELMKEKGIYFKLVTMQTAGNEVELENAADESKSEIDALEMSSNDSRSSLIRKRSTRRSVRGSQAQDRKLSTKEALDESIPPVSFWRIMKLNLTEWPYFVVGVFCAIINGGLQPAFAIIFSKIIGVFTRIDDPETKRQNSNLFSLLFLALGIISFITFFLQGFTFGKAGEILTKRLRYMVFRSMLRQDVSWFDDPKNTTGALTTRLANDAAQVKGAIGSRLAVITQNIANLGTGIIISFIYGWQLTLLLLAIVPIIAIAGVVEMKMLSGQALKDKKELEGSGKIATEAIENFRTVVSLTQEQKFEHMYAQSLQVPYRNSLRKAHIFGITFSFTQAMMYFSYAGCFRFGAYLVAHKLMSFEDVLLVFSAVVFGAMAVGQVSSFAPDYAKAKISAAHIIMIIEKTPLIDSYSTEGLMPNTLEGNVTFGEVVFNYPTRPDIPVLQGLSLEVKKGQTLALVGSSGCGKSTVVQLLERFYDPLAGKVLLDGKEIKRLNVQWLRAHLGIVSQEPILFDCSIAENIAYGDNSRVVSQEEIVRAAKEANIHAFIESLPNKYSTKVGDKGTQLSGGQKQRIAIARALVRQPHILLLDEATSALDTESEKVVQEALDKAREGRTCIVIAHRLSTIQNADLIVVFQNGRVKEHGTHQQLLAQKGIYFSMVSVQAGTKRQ

[1] = Cell-free equilibrium dialysis with Pluronic P85; assay type: physicochemical; settings: for time to equilibrium: equilibrium dialysis, MWCO 50,000 membrane, 37°C
In short: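 Two-chamber dialysis across a 50,000 Da MWCO membrane at 37°C, stirred, in pH 7.4 HEPES/bicarbonate buffer. Radiolabeled test compound was in the donor and buffer in the receiver. Below CMC, P85 was on both sides. For micellar levels, the receiver held 0.025% w/w and the donor target plus 0.005% w/w. Free fraction was receiver/donor concentration; a transfer-rate model was fitted.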

[2] = cited from earlier work
[3] = at the CMC of Pluronic P85 (0.03% w/w; printed 0.035% w/w for nelfinavir)

Compound | change in cellular accumulation at Pluronic P85 concentrations above the CMC (P-gp) | change in cellular accumulation with Pluronic P85 up to the CMC (P-gp) | equilibrium free fraction ([1]; 0.5% w/w Pluronic P85) | equilibrium free fraction ([1]; absence of Pluronic P85) | equilibrium free fraction [1, 3] | time to equilibrium [1] | equilibrium free fraction ([1]; 0.1% w/w Pluronic P85) | cellular accumulation at 0.5% w/w P85 versus control without P85 (P-gp) | drug free ([1]; 0.5% w/w Pluronic P85) [%] | change in cellular accumulation at Pluronic P85 concentrations above the CMC (MDCKII-WT cells) | change in cellular accumulation with Pluronic P85 up to the CMC (MDCKII-WT cells) | cellular accumulation at 0.5% w/w P85 versus control without P85 (MDCKII-WT cells) | increase in cellular accumulation compared to control (MDCKII-WT cells) [fold] | also measured
COc1cc2c(cc1OC)CN(CCc1ccc(NC(=O)c3cccc4c(=O)c5cccc(OC)c5[nH]c34)cc1)CC2 [GF120918] |  |  |  |  |  |  |  |  |  |  |  |  |  | increase in nelfinavir accumulation compared to control (MDCKII-WT cells; highest concentration of GF120918 used): 5 fold; Emax (maximal effect on nelfinavir accumulation) (MDCKII-WT cells; sigmoid Emax model, mean ± SE): 4.76 ± 0.2 DPM normalized to stock / mg protein
Nc1nc(NC2CC2)c2ncn([C@H]3C=C[C@@H](CO)C3)c2n1 [abacavir] | significant decline | significant increase | 0.871 ± 0.095 | 1.057 ± 0.212 | 0.984 ± 0.083 | ~ 20 hrs |  |  |  | significant decline | no significant increase |  |  | drug associated with the micelles ([1]; 0.5% w/w Pluronic P85): roughly 10%
OC[C@@H](O)[C@@H](O)[C@H](O)[C@H](O)CO [mannitol] | no effect |  |  | 0.994 ± 0.06 |  | ~ 15 hrs | 0.968 ± 0.04 |  |  | no effect |  |  |  | 

More lines, main results first:

change in cellular accumulation at Pluronic P85 concentrations above the CMC (P-gp) | change in cellular accumulation with Pluronic P85 up to the CMC (P-gp) | equilibrium free fraction ([1]; 0.5% w/w Pluronic P85) | equilibrium free fraction ([1]; absence of Pluronic P85) | equilibrium free fraction [1, 3] | time to equilibrium [1] | equilibrium free fraction ([1]; 0.1% w/w Pluronic P85) | cellular accumulation at 0.5% w/w P85 versus control without P85 (P-gp) | drug free ([1]; 0.5% w/w Pluronic P85) [%] | Compound | change in cellular accumulation at Pluronic P85 concentrations above the CMC (MDCKII-WT cells) | change in cellular accumulation with Pluronic P85 up to the CMC (MDCKII-WT cells) | cellular accumulation at 0.5% w/w P85 versus control without P85 (MDCKII-WT cells) | increase in cellular accumulation compared to control (MDCKII-WT cells) [fold] | also measured
decreased significantly | increased significantly |  | 0.953 ± 0.109 | 0.941 ± 0.045 | ~ 50 hrs | 0.194 ± 0.02 | not statistically different | 5 | Cc1c(O)cccc1C(=O)N[C@@H](CSc1ccccc1)[C@H](O)CN1C[C@H]2CCCC[C@H]2C[C@H]1C(=O)NC(C)(C)C [nelfinavir] | decreased significantly | no statistically significant enhancement | significantly lower than WT control | 1.3 | increase in cellular accumulation compared to control (P-gp; 0.03% w/w Pluronic P85): 6 fold; (WT/MDR1) accumulation ratio (P-gp; 0.03% w/w P85): 1.4; (WT/MDR1) accumulation ratio (P-gp; 0.5% w/w P85 (highest dose)): 1.23; (WT/MDR1) accumulation ratio (P-gp; absence of P85, 3 h accumulation): 6; drug free ([1]; 0.1% w/w Pluronic P85): 20%
decline in accumulation | significant increase in accumulation | 0.068 ± 0.007 | 0.827 ± 0.114 | 0.744 ± 0.031 |  |  | not significantly different | 7 | CC(C)(C)NC(=O)[C@@H]1C[C@@H]2CCCC[C@@H]2CN1C[C@@H](O)[C@H](Cc1ccccc1)NC(=O)[C@H](CC(N)=O)NC(=O)c1ccc2ccccc2n1 [saquinavir] | decline in accumulation | significant increase in accumulation | not significantly different |  | 
significant only at 0.5% w/w |  |  |  |  |  |  |  |  | CC[C@]1(O)C[C@@H]2CN(CCc3c([nH]c4ccccc34)[C@@](C(=O)OC)(c3cc4c(cc3OC)N(C)[C@H]3[C@@](O)(C(=O)OC)[C@H](OC(C)=O)[C@]5(CC)C=CCN6CC[C@]43[C@@H]65)C2)C1 [vinblastine] | significant only at 0.5% w/w |  |  | 3 | increase in cellular accumulation compared to control (P-gp; 0.05% w/w Pluronic P85 (maximum)): 21 fold; increase in cellular accumulation compared to control (P-gp; 0.5% w/w Pluronic P85): 10 fold; log P [2]: 1.89
